From article PMC4929832 (Nature, 2016)

Legend:
Muscarinic M2 = Muscarinic M2 (Homo sapiens, UniProt P08172); test: Muscarinic M2 calcium flux assay with ATP priming; format: cell-based
PAK5 = PAK5 (Homo sapiens, UniProt Q9P286); test: kinase panel; format: biochemical
ROCK1 = ROCK1 (Homo sapiens, UniProt Q13464); test: kinase panel; format: biochemical
SNF1LK2 = SNF1LK2 (Homo sapiens, UniProt Q9H0K1); test: kinase panel; format: biochemical
SIK = SIK (Homo sapiens, UniProt P57059); test: kinase panel; format: biochemical
H1 receptor = H1 receptor (Homo sapiens, UniProt P35367); test: H1 receptor calcium assay; format: cell-based
MAPKAPK3 = MAPKAPK3 (Homo sapiens, UniProt Q16644); test: kinase panel; format: biochemical
PI3K-BETA = PI3K-BETA (Homo sapiens, UniProt P42338); test: kinase panel; format: biochemical
[1] = Mouse pharmacokinetic studies; format: in vivo; details: 20 mg/kg
DYRK3 = DYRK3 (Homo sapiens, UniProt O43781); test: kinase panel; format: biochemical
EPH-A4 = EPH-A4 (Homo sapiens, UniProt P54764); test: kinase panel; format: biochemical
MARK4 = MARK4 (Homo sapiens, UniProt Q96L34); test: kinase panel; format: biochemical
JAK1 = JAK1 (Homo sapiens, UniProt P23458); test: kinase panel; format: biochemical
PPARgamma Receptor = PPARgamma Receptor (Homo sapiens, UniProt P37231); test: PPARgamma Receptor antagonist assay; format: cell-based
KIT = KIT (Homo sapiens, UniProt P10721); test: kinase panel; format: biochemical
RSK3 = RSK3 (Homo sapiens, UniProt Q15349); test: kinase panel; format: biochemical
AURORA-C = AURORA-C (Homo sapiens, UniProt Q9UQB9); test: kinase panel; format: biochemical
JAK2 = JAK2 (Homo sapiens, UniProt O60674); test: kinase panel; format: biochemical
TAK1-TAB1 = TAK1-TAB1 (Homo sapiens, UniProt O43318); test: kinase panel; format: biochemical
CDK2-CYCLINE = CDK2-CYCLINE (Homo sapiens, UniProt P24941); test: kinase panel; format: biochemical
Histamine H1 receptor = Histamine H1 receptor (Homo sapiens, UniProt P35367); test: Histamine H1 receptor assay; format: binding
PASK = PASK (Homo sapiens, UniProt Q96RG2); test: kinase panel; format: biochemical
MST4 = MST4 (Homo sapiens, UniProt Q9P289); test: kinase panel; format: biochemical
CHEK1 = CHEK1 (Homo sapiens, UniProt O14757); test: kinase panel; format: biochemical
[2] = molecular target: Melanocortin MC3 receptor (Homo sapiens, UniProt P41968); test: Melanocortin MC3 receptor binding assay
IRAK1 = IRAK1 (Homo sapiens, UniProt P51617); test: kinase panel; format: biochemical
DAPK1 = DAPK1 (Homo sapiens, UniProt P53355); test: kinase panel; format: biochemical
Progesterone Receptor = Progesterone Receptor (Homo sapiens, UniProt P06401); test: Progesterone Receptor antagonist assay; format: cell-based
NEK1 = NEK1 (Homo sapiens, UniProt Q96PY6); test: kinase panel; format: biochemical
EPH-B1 = EPH-B1 (Homo sapiens, UniProt P54762); test: kinase panel; format: biochemical
DYRK1B = DYRK1B (Homo sapiens, UniProt Q9Y463); test: kinase panel; format: biochemical
MAPK1 = MAPK1 (Homo sapiens, UniProt P28482); test: kinase panel; format: biochemical
AURORA-B = AURORA-B (Homo sapiens, UniProt Q96GD4); test: kinase panel; format: biochemical
TNK1 = TNK1 (Homo sapiens, UniProt Q13470); test: kinase panel; format: biochemical
LIMK1 = LIMK1 (Homo sapiens, UniProt P53667); test: kinase panel; format: biochemical
FRAP1 = FRAP1 (Homo sapiens, UniProt P42345); test: kinase panel; format: biochemical
AMP-A2B1G1 = AMP-A2B1G1 (Homo sapiens, UniProt P54646); test: kinase panel; format: biochemical
BMX = BMX (Homo sapiens, UniProt P51813); test: kinase panel; format: biochemical
PLK1 = PLK1 (Homo sapiens, UniProt P53350); test: kinase panel; format: biochemical
PRKG1 = PRKG1 (Homo sapiens, UniProt Q13976); test: kinase panel; format: biochemical
H3255 cells = test: Proliferation assay; format: cell-based
How it was run: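 Cells were maintained in 10% FBS/RPMI with penicillin/streptomycin and plated at 500 cells/well in 10% FBS RPMI. Serially diluted test compound was pin-transferred. Viability was read after 3 days by CellTiter-Glo luminescence and normalized to 0.1% DMSO-treated cells and empty wells. EC50 was obtained by non-linear regression curve fitting.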

PKA = PKA (Homo sapiens, UniProt P17612); test: kinase panel; format: biochemical

Sequence of PLK1 (P53350 whole entry): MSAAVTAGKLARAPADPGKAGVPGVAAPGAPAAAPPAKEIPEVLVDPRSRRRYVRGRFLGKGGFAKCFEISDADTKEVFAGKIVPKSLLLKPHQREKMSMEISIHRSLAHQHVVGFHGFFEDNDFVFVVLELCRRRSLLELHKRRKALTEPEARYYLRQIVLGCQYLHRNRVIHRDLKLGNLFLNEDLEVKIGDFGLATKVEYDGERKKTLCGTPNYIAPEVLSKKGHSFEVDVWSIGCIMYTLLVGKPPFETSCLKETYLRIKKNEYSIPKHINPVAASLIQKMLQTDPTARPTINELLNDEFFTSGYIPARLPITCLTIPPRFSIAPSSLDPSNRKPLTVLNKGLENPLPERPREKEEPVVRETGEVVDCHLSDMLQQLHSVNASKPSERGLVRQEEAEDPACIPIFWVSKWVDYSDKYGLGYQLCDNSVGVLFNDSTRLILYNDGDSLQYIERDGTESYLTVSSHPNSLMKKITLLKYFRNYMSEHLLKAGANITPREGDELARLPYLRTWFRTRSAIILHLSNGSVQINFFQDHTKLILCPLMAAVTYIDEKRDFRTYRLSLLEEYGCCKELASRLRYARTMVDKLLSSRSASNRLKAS
Sequence of PRKG1 (Q13976 whole entry): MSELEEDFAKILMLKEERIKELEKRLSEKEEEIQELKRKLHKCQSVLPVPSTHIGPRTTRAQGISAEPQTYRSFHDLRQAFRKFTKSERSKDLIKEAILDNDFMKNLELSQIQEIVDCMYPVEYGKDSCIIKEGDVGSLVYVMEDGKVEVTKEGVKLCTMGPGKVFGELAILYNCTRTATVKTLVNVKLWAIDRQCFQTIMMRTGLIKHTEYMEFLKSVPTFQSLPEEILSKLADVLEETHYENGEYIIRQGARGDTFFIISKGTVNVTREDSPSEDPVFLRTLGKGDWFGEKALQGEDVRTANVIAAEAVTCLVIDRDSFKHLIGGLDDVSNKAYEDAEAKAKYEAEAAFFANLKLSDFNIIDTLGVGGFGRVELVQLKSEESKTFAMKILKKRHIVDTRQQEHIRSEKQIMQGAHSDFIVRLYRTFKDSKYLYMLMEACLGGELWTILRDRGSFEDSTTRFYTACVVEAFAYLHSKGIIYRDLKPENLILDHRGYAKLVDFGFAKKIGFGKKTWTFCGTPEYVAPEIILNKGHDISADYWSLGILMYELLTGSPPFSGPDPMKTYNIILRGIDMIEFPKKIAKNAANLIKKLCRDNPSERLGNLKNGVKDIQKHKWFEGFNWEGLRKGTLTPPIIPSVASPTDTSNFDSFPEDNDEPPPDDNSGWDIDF
Sequence of CHEK1 (O14757 whole entry): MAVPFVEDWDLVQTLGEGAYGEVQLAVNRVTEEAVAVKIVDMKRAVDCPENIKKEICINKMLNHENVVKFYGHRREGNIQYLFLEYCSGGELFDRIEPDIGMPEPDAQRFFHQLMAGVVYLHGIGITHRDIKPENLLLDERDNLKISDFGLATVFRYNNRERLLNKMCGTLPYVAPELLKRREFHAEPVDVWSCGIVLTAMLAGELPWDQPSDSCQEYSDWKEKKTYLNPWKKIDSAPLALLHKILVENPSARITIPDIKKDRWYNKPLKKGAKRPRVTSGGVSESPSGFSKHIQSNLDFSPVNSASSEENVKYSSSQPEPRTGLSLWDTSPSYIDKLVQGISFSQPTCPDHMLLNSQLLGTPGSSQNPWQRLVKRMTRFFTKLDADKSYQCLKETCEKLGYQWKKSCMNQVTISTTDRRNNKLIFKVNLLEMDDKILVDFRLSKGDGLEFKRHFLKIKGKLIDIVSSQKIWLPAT
Sequence of PASK (Q96RG2 whole entry): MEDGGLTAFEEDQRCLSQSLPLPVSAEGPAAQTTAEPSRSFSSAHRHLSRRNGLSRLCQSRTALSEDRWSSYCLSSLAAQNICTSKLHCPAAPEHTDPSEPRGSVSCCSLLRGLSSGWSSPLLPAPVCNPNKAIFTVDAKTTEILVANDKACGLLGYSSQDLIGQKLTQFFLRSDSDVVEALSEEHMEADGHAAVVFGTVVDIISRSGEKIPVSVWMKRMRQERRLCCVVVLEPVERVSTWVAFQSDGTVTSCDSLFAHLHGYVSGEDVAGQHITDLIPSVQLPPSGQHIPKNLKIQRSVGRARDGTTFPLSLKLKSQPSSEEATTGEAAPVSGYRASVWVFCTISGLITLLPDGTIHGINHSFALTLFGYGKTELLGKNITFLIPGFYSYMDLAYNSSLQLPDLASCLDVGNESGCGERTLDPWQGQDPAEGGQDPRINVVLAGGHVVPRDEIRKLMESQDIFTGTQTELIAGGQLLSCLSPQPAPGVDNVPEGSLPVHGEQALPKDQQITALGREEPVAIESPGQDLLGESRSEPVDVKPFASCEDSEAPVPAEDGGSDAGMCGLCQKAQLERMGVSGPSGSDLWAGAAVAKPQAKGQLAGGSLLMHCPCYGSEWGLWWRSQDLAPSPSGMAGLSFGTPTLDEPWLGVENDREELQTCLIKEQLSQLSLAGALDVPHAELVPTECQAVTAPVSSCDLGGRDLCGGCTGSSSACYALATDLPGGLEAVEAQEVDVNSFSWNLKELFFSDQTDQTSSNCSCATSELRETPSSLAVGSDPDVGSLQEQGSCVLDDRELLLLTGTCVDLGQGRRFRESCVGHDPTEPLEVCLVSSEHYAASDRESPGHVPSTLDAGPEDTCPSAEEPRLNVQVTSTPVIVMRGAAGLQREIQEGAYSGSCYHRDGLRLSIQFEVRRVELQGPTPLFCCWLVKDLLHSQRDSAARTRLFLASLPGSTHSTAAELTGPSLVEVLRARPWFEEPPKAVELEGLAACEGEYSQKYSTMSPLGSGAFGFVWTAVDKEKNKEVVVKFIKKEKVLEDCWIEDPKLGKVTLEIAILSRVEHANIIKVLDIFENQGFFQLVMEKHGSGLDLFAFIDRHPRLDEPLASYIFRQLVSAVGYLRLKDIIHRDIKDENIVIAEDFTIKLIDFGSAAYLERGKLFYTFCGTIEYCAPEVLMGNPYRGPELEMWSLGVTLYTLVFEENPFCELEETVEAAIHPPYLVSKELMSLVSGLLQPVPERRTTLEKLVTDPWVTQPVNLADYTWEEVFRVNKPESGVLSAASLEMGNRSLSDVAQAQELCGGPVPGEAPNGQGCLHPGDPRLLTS
Sequence of JAK1 (P23458 whole entry): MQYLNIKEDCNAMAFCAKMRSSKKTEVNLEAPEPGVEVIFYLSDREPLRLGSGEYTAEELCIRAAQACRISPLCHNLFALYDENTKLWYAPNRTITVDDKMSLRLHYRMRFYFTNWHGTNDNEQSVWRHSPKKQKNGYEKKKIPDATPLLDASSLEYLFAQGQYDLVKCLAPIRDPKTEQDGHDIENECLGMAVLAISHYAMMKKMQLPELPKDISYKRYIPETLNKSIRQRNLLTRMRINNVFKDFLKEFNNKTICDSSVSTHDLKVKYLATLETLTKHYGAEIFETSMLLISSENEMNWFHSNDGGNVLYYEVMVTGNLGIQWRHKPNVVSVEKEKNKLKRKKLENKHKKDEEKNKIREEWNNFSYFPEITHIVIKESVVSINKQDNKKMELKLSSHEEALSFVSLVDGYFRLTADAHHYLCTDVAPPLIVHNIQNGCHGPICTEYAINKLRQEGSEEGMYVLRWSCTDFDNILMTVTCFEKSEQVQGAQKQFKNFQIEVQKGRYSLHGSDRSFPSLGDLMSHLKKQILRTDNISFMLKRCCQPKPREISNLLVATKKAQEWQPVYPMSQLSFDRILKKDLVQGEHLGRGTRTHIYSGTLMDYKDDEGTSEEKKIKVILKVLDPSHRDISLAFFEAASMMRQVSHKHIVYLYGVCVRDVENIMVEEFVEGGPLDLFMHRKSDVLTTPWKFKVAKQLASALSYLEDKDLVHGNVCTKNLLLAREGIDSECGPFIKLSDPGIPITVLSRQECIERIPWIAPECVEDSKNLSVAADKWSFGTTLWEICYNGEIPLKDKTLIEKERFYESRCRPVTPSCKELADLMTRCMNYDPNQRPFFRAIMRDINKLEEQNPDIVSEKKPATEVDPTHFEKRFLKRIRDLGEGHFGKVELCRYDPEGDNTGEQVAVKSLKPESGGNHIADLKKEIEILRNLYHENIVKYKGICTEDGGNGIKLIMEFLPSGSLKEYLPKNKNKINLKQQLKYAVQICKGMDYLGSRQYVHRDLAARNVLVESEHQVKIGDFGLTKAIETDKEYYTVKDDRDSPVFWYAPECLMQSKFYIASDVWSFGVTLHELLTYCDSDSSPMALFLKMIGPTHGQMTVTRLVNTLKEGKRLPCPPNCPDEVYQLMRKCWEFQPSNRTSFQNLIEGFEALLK
Sequence of Muscarinic M2 (P08172 whole entry): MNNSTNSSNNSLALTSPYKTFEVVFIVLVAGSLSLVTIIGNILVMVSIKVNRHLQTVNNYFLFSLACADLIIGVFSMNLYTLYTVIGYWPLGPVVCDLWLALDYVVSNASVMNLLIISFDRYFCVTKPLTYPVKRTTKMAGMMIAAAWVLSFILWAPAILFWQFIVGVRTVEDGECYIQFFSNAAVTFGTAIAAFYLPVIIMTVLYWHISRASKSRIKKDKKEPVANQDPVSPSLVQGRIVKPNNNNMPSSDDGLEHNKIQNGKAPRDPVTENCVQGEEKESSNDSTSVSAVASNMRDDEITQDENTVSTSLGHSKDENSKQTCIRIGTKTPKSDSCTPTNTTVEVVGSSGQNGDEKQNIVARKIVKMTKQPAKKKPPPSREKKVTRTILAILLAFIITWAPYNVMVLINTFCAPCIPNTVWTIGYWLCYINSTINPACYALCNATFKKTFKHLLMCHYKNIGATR
Sequence of MAPKAPK3 (Q16644 whole entry): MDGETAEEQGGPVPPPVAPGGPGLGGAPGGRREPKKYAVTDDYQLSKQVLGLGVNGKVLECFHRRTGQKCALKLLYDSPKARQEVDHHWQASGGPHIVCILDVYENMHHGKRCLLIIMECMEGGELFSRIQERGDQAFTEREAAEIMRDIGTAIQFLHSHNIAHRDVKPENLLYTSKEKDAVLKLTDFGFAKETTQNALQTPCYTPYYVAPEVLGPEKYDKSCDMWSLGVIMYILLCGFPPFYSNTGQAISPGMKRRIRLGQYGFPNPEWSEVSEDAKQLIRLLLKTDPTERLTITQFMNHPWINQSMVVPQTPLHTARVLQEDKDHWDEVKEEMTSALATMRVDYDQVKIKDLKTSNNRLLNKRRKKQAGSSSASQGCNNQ

- IC50 (Muscarinic M2): > 30 µM
- inhibition at 1 µM (PAK5): 0%
- inhibition at 1 µM (ROCK1): 0%
- inhibition at 1 µM (SNF1LK2): 0%
- inhibition at 1 µM (SIK): 0%
- IC50 (H1 receptor): > 30 µM
- inhibition at 1 µM (MAPKAPK3): 0%
- inhibition at 1 µM (PI3K-BETA): 0%
- maximal plasma concentration [1]: 0.57 µM
- half-life ([1]; plasma, oral): 2.15 h
- inhibition at 1 µM (DYRK3): 2%
- inhibition at 1 µM (EPH-A4): 0%
- inhibition at 1 µM (MARK4): 0%
- inhibition at 1 µM (JAK1): 0%
- IC50 (PPARgamma Receptor): > 30 µM
- inhibition at 1 µM (KIT): 0%
- inhibition at 1 µM (RSK3): 0%
- inhibition at 1 µM (AURORA-C): 0%
- inhibition at 1 µM (JAK2): 2%
- inhibition at 1 µM (TAK1-TAB1): 0%
- inhibition at 1 µM (CDK2-CYCLINE): 0%
- IC50 (Histamine H1 receptor): > 30 µM
- inhibition at 1 µM (PASK): 1%
- inhibition at 1 µM (MST4): 0%
- inhibition at 1 µM (CHEK1): 0%
- IC50 [2]: > 30 µM
- inhibition at 1 µM (IRAK1): 4%
- inhibition at 1 µM (DAPK1): 0%
- IC50 (Progesterone Receptor): > 30 µM
- inhibition at 1 µM (NEK1): 0%
- inhibition at 1 µM (EPH-B1): 0%
- inhibition at 1 µM (DYRK1B): 2%
- inhibition at 1 µM (MAPK1): 0%
- inhibition at 1 µM (AURORA-B): 4%
- inhibition at 1 µM (TNK1): 0%
- inhibition at 1 µM (LIMK1): 0%
- inhibition at 1 µM (FRAP1): 0%
- inhibition at 1 µM (AMP-A2B1G1): 0%
- inhibition at 1 µM (BMX): 1%
- inhibition at 1 µM (PLK1): 7%
- inhibition at 1 µM (PRKG1): 0%
- EC50 (H3255 cells; Homo sapiens, NCI-H3255, 72 h, read-out: EC50 Proliferation): > 10 µM
- inhibition at 1 µM (PKA): 3%
Compound: O=C(Nc1nccs1)C(c1cc(F)ccc1O)N1Cc2ccccc2C1=O (centres unmarked) [EAI045, 2-(5-fluoro-2-hydroxyphenyl)-2-(1-oxo-2,3-dihydro-1H-isoindol-2-yl)-N-(1,3-thiazol-2-yl)acetamide]
- anti-proliferative effect (H3255 cells; H3255, concentrations as high as 10 μM): no anti-proliferative effect
